Assay results published in ChEMBL document CHEMBL1275363, “Design, synthesis, crystal structures, and antimicrobial activity of sulfonamide boronic acids as β-lactamase inhibitors” (J Med Chem, 2010).
Calls of active or inactive are those of the source. The calls are words filed in the database; no cut-off is given here.

Tests used:
[1] = Inhibition of AmpC beta-lactamase
Pseudomonas aeruginosa = test: Inhibition of Pseudomonas aeruginosa beta-lactamase class C assessed as fold decrease in Ceftazidime MIC […]
Procedure, shortened: (§1)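 MICs were measured on clinical isolates following CLSI guidelines in Mueller-Hinton medium. Inhibitor was dissolved in 50% DMSO, with final DMSO below 5%, and combined with ceftazidime at a 1:1 β-lactam:inhibitor ratio. Fold change is compared with ceftazidime alone. Values are means of three independent experiments.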

Klebsiella pneumoniae = test: Antimicrobial activity against AmpC-beta lactamase producing Klebsiella pneumoniae by disk diffusion assay; format: functional, organism-based
Enterobacter cloacae = test: Inhibition of Enterobacter cloacae beta-lactamase class C assessed as fold decrease in Ceftazidime MIC […]; procedure, shortened: as §1
[2] = biological target: AmpC (Klebsiella pneumoniae) (UniProt Q84AD8); test: Inhibition of Klebsiella pneumoniae AmpC beta-lactamase DHA-1 assessed as fold decrease in Ceftazidime MIC […]; procedure, shortened: as §1
[3] = biological target: Beta-lactamase CTX-M-14 (Escherichia coli) (UniProt Q9L5C7); test: Inhibition of Escherichia coli class A beta-lactamase CTX-M-14 assessed as fold decrease in Ceftazidime MIC […]; procedure, shortened: as §1
Citrobacter freundii = test: Inhibition of Citrobacter freundii beta-lactamase class C assessed as fold decrease in Ceftazidime MIC […]; procedure, shortened: as §1
Escherichia coli = test: Inhibition of Escherichia coli beta-lactamase class C assessed as fold decrease in Ceftazidime MIC […]; procedure, shortened: as §1
[4] = biological target: AmpC (Klebsiella pneumoniae) (UniProt Q84AD8); test: Inhibition of Klebsiella pneumoniae AmpC beta-lactamase DHA-1 assessed as increase in ceftazidime-induced antibacterial activity by disk diffusion assay
[5] = Inhibition of beta-lactamase CTX-M-9

Question: With `O=C(Cc1ccccc1)NCB(O)O` as the compound, how does the Ki [1] read?
Answer: Its Ki is 570 nM.

Question: For `O=C(Cc1cccs1)N[C@H](B(O)O)c1cccc(C(=O)O)c1`, which Ki [1] is on record?
Answer: The Ki was 1 nM.

Question: For `COC(=O)c1ccc(CS(=O)(=O)NCB2OC(C)(C)C(C)(C)O2)cc1`, which Ki [1] is on record?
Answer: Its Ki is 120 nM.

Question: Which Ki [1] does the source give for `O=S(=O)(Cc1ccccc1)N[C@@H](Cc1ccccc1)B(O)O` here?
Answer: Its Ki is 3720 nM.

Question: Which Ki [1] does the source give for `O=C(Cc1cccs1)N[C@@H](Cc1cccc(C(=O)O)c1)B(O)O` here?
Answer: The Ki was 39 nM.

Question: Which Ki [1] does the source give for `CCOc1ccc2ccccc2c1S(=O)(=O)NCB(O)O` here?
Answer: The Ki was 670 nM.

Question: For `O=[N+]([O-])c1cccc(CS(=O)(=O)NCB(O)O)c1`, which Ki [1] is on record?
Answer: Its Ki is 189 nM.

Question: For `O=S(=O)(Cc1ccccc1)NCB(O)O` [PINACOL(PHENYLMETHANESULFONYLAMINO)METHANEBORONATE], which fold change (FC) (Pseudomonas aeruginosa) is on record?
Answer: Its fold change (FC) is 8.

Question: And the Activity (Klebsiella pneumoniae)?
Answer: The Activity was “inactive”.

Question: What about the fold change (FC) (Enterobacter cloacae) of the same compound?
Answer: The fold change (FC) was 8.

Question: And the fold change (FC) [2]?
Answer: Its fold change (FC) is 8.

Question: And the fold change (FC) [3]?
Answer: The fold change (FC) was 16.

Question: And the fold change (FC) (Citrobacter freundii)?
Answer: Its fold change (FC) is 8.

Question: What about the fold change (FC) (Escherichia coli) of the same compound?
Answer: The fold change (FC) was 8.

Question: And the Activity [4]?
Answer: The Activity was “Active”.

Question: What about the IC50 [5] of the same compound?
Answer: The IC50 was 6870 nM.

Question: Which Ki [1] does the source give for `Nc1cccc(CS(=O)(=O)NCB(O)O)c1` here?
Answer: Its Ki is 106 nM.

Question: With `CS(=O)(=O)NCB(O)O` [PINACOL(METHANESULFONYLAMINO)METHANEBORONATE] as the compound, how does the Ki [1] read?
Answer: The Ki was 789 nM.

Question: With `O=C(O)c1ccc(CS(=O)(=O)NCB(O)O)cc1` as the compound, how does the Activity (Klebsiella pneumoniae) read?
Answer: The Activity was “inactive”.

Question: What about the Activity [4] of the same compound?
Answer: The Activity was “Active”.

Question: And the IC50 [5]?
Answer: The IC50 was 1500 nM.

Question: Which Ki [1] does the source give for `Cc1ccc(S(=O)(=O)NCB(O)O)cc1` here?
Answer: Its Ki is 210 nM.
